Measured values: ChEMBL document CHEMBL4406851, “Design, synthesis and biological evaluation of cinnamic acid derivatives with synergetic neuroprotection and angiogenesis effect” (Eur J Med Chem, 2019)
pEC50: −log10 of the molar value. Activity calls are given as the source filed them. No cut-off for these calls is given here.

Tests used:
[1] = system: SH-SY5Y; assay: Neuroprotective activity against H2O2-induced cell damage in human SH-SY5Y cells assessed as increase in cell viability preincubated for 24 hrs followed by H2O2 addition and measured after 4 hrs by MTT assay; type: functional, cell-based
How it was run: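 Cells at 3.5×10^4 cells/mL in 96-well plates were grown 24 h (37 °C, 5% CO2). Test agent was added at five concentrations for 24 h, then H2O2 (4.8 mM stock) to model and drug wells. After PBS washes, MTT (5 mg/mL) was added for 4 h, formazan was dissolved in DMSO and OD was read at 550 nm. Proliferation rate = (drug − injury OD)/(control − injury OD). EC50 came from a formula using maximum concentration and summed, maximal and minimal rates.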

[2] = system: HBMEC-2; assay: Protection against H2O2-induced apoptosis in human HBMEC2 cells assessed as reduction in cell shrinkage at 1.56 to 6.25 uM preincubated for 24 hrs followed by H2O2 addition and measured after 4 hrs by Giemsa staining based inverted phase contrast microscopic analysis; type: functional
How it was run: (§1)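 Cells at 3.5×10^4 cells/mL in 24-well plates were pretreated 24 h with compound at three concentrations, then H2O2 (4.8 mM stock) for 4 h. After PBS washes, cells were fixed in 4% paraformaldehyde/70% cold ethanol for 10 min. Staining was 6% Giemsa or DAPI for 5 min in the dark. Random fields were photographed at 200× by microscope, alongside control and model groups.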

[3] = system: SH-SY5Y; assay: Protection against H2O2-induced apoptosis in human SH-SY5Y cells assessed as reduction in cell disruption at 1.56 to 6.25 uM preincubated for 24 hrs followed by H2O2 addition measured after 4 hrs by Giemsa staining based inverted phase contrast microscopic analysis; type: functional; how it was run: as §1
[4] = system: SH-SY5Y; assay: Protection against H2O2-induced apoptosis in human SH-SY5Y cells assessed as decrease in number of irregular cells preincubated for 24 hrs followed by H2O2 addition measured after 4 hrs by DAPI staining based inverted phase contrast microscopic analysis; type: functional, cell-based; how it was run: as §1
[5] = system: SH-SY5Y; assay: Protection against H2O2-induced apoptosis in human SH-SY5Y cells assessed as decrease in nuclear fragmentation preincubated for 24 hrs followed by H2O2 addition measured after 4 hrs by DAPI staining based inverted phase contrast microscopic analysis; type: functional, cell-based; how it was run: as §1
[6] = Inhibition of H2O2-induced apoptosis in human HBMEC2 cells assessed as late apoptotic cells at 1.56 uM preincubated for 24 hrs followed by H2O2 addition measured after 4 hrs by Annexin V-FITC/propidium iodide staining based flow cytometry (reference value: 29.4 %); type: functional, HBMEC-2; parameters: scale not given: the % may be the effect or the level left
How it was run: (§2)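 Cells were seeded at 3.5×10^4 cells/mL in 6-well plates at 37 °C, 5% CO2. Compound was added at three concentrations for 24 h, then H2O2 (4.8 mM stock solution) to model and drug wells for 4 h. Cells were collected, washed in cold PBS and resuspended in annexin-binding buffer. Staining was annexin V-FITC 10 min, then PI 5 min, in the dark, followed by flow cytometry with quadrant gating.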

[7] = Inhibition of H2O2-induced apoptosis in human HBMEC2 cells assessed as normal cells at 1.56 uM preincubated for 24 hrs followed by H2O2 addition measured after 4 hrs by Annexin V-FITC/propidium iodide staining based flow cytometry (reference value: 62.1 %); type: functional, HBMEC-2; parameters: scale not given: the % may be the effect or the level left; how it was run: as §2
[8] = Inhibition of H2O2-induced apoptosis in human HBMEC2 cells assessed as early apoptotic cells at 1.56 uM preincubated for 24 hrs followed by H2O2 addition measured after 4 hrs by Annexin V-FITC/propidium iodide staining based flow cytometry (reference value: 8.1 %); type: functional, HBMEC-2; parameters: scale not given: the % may be the effect or the level left; how it was run: as §2
[9] = Inhibition of H2O2-induced apoptosis in human HBMEC2 cells assessed as late apoptotic cells at 3.13 uM preincubated for 24 hrs followed by H2O2 addition measured after 4 hrs by Annexin V-FITC/propidium iodide staining based flow cytometry (reference value: 29.4 %); type: functional, HBMEC-2; parameters: scale not given: the % may be the effect or the level left; how it was run: as §2
[10] = Inhibition of H2O2-induced apoptosis in human HBMEC2 cells assessed as necrotic cells at 6.25 uM preincubated for 24 hrs followed by H2O2 addition measured after 4 hrs by Annexin V-FITC/propidium iodide staining based flow cytometry (reference value: 0.4 %); type: functional, HBMEC-2; parameters: scale not given: the % may be the effect or the level left; how it was run: as §2
[11] = Inhibition of H2O2-induced apoptosis in human HBMEC2 cells assessed as late apoptotic cells at 6.25 uM preincubated for 24 hrs followed by H2O2 addition measured after 4 hrs by Annexin V-FITC/propidium iodide staining based flow cytometry (reference value: 29.4 %); type: functional, HBMEC-2; parameters: scale not given: the % may be the effect or the level left; how it was run: as §2
[12] = system: SH-SY5Y; assay: Inhibition of H2O2-induced apoptosis in human SH-SY5Y cells assessed as early apoptotic cells at 1.56 uM preincubated for 24 hrs followed by H2O2 addition measured after 4 hrs by Annexin V-FITC/propidium iodide staining based flow cytometry (reference value: 5.4 %); type: functional; parameters: scale not given: the % may be the effect or the level left; how it was run: as §2
[13] = system: SH-SY5Y; assay: Inhibition of H2O2-induced apoptosis in human SH-SY5Y cells assessed as late apoptotic cells at 3.13 uM preincubated for 24 hrs followed by H2O2 addition measured after 4 hrs by Annexin V-FITC/propidium iodide staining based flow cytometry (reference value: 26.5 %); type: functional; parameters: scale not given: the % may be the effect or the level left; how it was run: as §2
[14] = system: SH-SY5Y; assay: Inhibition of H2O2-induced apoptosis in human SH-SY5Y cells assessed as normal cells at 3.13 uM preincubated for 24 hrs followed by H2O2 addition measured after 4 hrs by Annexin V-FITC/propidium iodide staining based flow cytometry (reference value: 67.2 %); type: functional; parameters: scale not given: the % may be the effect or the level left; how it was run: as §2
[15] = system: SH-SY5Y; assay: Inhibition of H2O2-induced apoptosis in human SH-SY5Y cells assessed as early apoptotic cells at 3.13 uM preincubated for 24 hrs followed by H2O2 addition measured after 4 hrs by Annexin V-FITC/propidium iodide staining based flow cytometry (reference value: 5.4 %); type: functional; parameters: scale not given: the % may be the effect or the level left; how it was run: as §2
[16] = system: SH-SY5Y; assay: Inhibition of H2O2-induced apoptosis in human SH-SY5Y cells assessed as late apoptotic cells at 6.25 uM preincubated for 24 hrs followed by H2O2 addition measured after 4 hrs by Annexin V-FITC/propidium iodide staining based flow cytometry (reference value: 26.5 %); type: functional; parameters: scale not given: the % may be the effect or the level left; how it was run: as §2
[17] = system: SH-SY5Y; assay: Inhibition of H2O2-induced apoptosis in human SH-SY5Y cells assessed as normal cells at 6.25 uM preincubated for 24 hrs followed by H2O2 addition measured after 4 hrs by Annexin V-FITC/propidium iodide staining based flow cytometry (reference value: 67.2 %); type: functional; parameters: scale not given: the % may be the effect or the level left; how it was run: as §2
[18] = system: SH-SY5Y; assay: Protection against H2O2-induced mitochondrial dysfunction in human SH-SY5Y cells assessed as recovery of mitochondrial membrane potential at 1.56 to 6.25 uM preincubated for 24 hrs followed by H202 addition measured after 4 hrs by Rh123 staining based inverted light microscopic analysis; type: functional, cell-based
How it was run: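 Cells in 96-well plates (3.5×10^4 cells/mL) were grown 24 h. They were pretreated 24 h with compound at three concentrations, then exposed to H2O2 (4.8 mM stock) for 4 h. Medium was removed and Rh123 added for 30 min at 37 °C. Cells were washed twice in cold PBS and examined immediately under an inverted microscope for green fluorescence.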

[19] = system: SH-SY5Y; assay: Inhibition of H2O2-induced apoptosis in human SH-SY5Y cells preincubated for 24 hrs followed by H2O2 addition measured after 4 hrs by Annexin V-FITC/propidium iodide staining based flow cytometry; type: functional, cell-based; how it was run: as §2
[20] = system: SH-SY5Y; assay: Protection against H2O2-induced apoptosis in human SH-SY5Y cells assessed as increase in cell number at 1.56 to 6.25 uM preincubated for 24 hrs followed by H2O2 addition measured after 4 hrs by Giemsa staining based inverted phase contrast microscopic analysis; type: functional; how it was run: as §1
[21] = system: HBMEC-2; assay: Protection against H2O2-induced apoptosis in human HBMEC2 cells assessed as increase in cell number at 1.56 to 6.25 uM preincubated for 24 hrs followed by H2O2 addition and measured after 4 hrs by Giemsa staining based inverted phase contrast microscopic analysis; type: functional; how it was run: as §1

Q: With `COc1cc(CNC(=O)/C=C/c2cc(OC)c(OC)cc2OC)ccc1O` as the compound, how does the pEC50 [1] read?
A: Its pEC50 is 5.62.

Q: What about the Activity [2] of the same compound?
A: The Activity was “Active”.

Q: What about the Activity [3] of the same compound?
A: Its Activity is “Active”.

Q: What about the Activity [4] of the same compound?
A: Its Activity is “Dose-dependent effect”.

Q: And the Activity [5]?
A: The Activity was “Dose-dependent effect”.

Q: What about the Activity [6] of the same compound?
A: The Activity was 19.3%.

Q: And the Activity [7]?
A: Its Activity is 70.6%.

Q: And the Activity [8]?
A: The Activity was 9.1%.

Q: What about the Activity [9] of the same compound?
A: The Activity was 10.5%.

Q: What about the Activity [10] of the same compound?
A: Its Activity is 0.1%.

Q: What about the Activity [11] of the same compound?
A: Its Activity is 10.2%.

Q: And the Activity [12]?
A: Its Activity is 4.3%.

Q: What about the Activity [13] of the same compound?
A: The Activity was 21%.

Q: What about the Activity [14] of the same compound?
A: The Activity was 74.7%.

Q: And the Activity [15]?
A: Its Activity is 4.2%.

Q: And the Activity [16]?
A: Its Activity is 14%.

Q: What about the Activity [17] of the same compound?
A: Its Activity is 82.3%.

Q: What about the Activity [18] of the same compound?
A: Its Activity is “Active”.

Q: And the inhibition [19]?
A: Its inhibition is “Dose-dependent effect”.

Q: What about the Activity [20] of the same compound?
A: The Activity was “Active”.

Q: And the Activity [21]?
A: The Activity was “Active”.
